Results taken from PMC5360466 (Hepatology (Baltimore, Md.), 2017).
Entries after “also recorded” stand apart in the source; their conditions may differ.

Key:
[1] = test system: RRV; experiment: RRV binding; type: cell-based; conditions: for effect on RRV-cholangiocyte binding: peptides at varying concentrations, 4°C
In short: (§1)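 Confluent mouse or H69 cholangiocytes were pretreated with peptide (1 mM, or varying concentrations). Cells, medium and virus were chilled to 4°C, then inoculated and held 1 h at 4°C. Cells were washed twice and freeze/thawed twice. Bound virus (cell fraction) and unbound virus (washes plus inoculum) were titred by focus forming assay, and attached virus was expressed as % of inoculum. DGEA and GHRP peptides served as controls. Data are mean ± standard error, ANOVA.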

[2] = test system: TUCH; experiment: TUCH binding assay in mouse cholangiocytes; type: cell-based, rotavirus, simian strain; mouse cholangiocytes; conditions: mouse cholangiocytes pretreated with 1 mM peptide; Fig. 2A, 3B
In short: as §1

[3] = test system: TUCH; experiment: TUCH viral yield in mouse cholangiocytes; type: cell-based, rotavirus, simian strain; mouse cholangiocytes; conditions: mouse cholangiocytes pretreated with 1 mM peptide; Fig. 2B, 3C
In short: (§2)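 Mouse or H69 cholangiocytes were pretreated with peptide in DMEM (1 mM, or varying concentrations) and infected at 4°C, then incubated 18 h at 37°C. Infectious yield was measured by focus forming assay: serial dilutions at 37°C for 14-16 h, acetone fixation, guinea pig anti-rotavirus IgG (1:1000), then FITC anti-guinea pig IgG (1:500), with foci counted by UV microscopy. DGEA and GHRP served as controls.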

[4] = test system: Ro1845; experiment: Ro1845 binding assay in mouse cholangiocytes; type: cell-based, rotavirus, human strain; mouse cholangiocytes; conditions: mouse cholangiocytes pretreated with 1 mM peptide; Fig. 2A, 3B
In short: as §1

[5] = test system: Ro1845; experiment: Ro1845 viral yield in mouse cholangiocytes; type: cell-based, rotavirus, human strain; mouse cholangiocytes; conditions: mouse cholangiocytes pretreated with 1 mM peptide; Fig. 2B, 3C
In short: as §2

[6] = test system: RRV; experiment: RRV binding in siRNA-transfected mouse cholangiocytes; type: cell-based, rhesus rotavirus; mouse cholangiocytes; conditions: 1 mM peptide, Fig. 8A
[7] = test system: RRV; experiment: RRV replication; type: cell-based; conditions: for inhibition of RRV replication: mouse cholangiocytes pretreated with 1 mM peptide, Fig. 8D; for effect on RRV replication: mouse cholangiocytes pretreated with peptide, concentration not given, Fig. 4B
In short: as §2

[8] = test system: rotavirus; conditions: due to decreased viral entry; cited from earlier work
[9] = test system: RRV; conditions: negative control peptide; cited from earlier work
[10] = test system: RRV; experiment: Murine model of biliary atresia; type: in vivo, BALB/c mice; conditions: bile ducts harvested 12 days after infection with RRV and peptide treatment; Fig. 5C
[11] = test system: GRV; experiment: GRV binding assay in mouse cholangiocytes; type: cell-based, rotavirus, goat strain; mouse cholangiocytes; conditions: mouse cholangiocytes pretreated with 1 mM peptide; Fig. 2A
In short: as §1

[12] = test system: GRV; experiment: GRV viral yield in mouse cholangiocytes; type: cell-based, rotavirus, goat strain; mouse cholangiocytes; conditions: mouse cholangiocytes pretreated with 1 mM peptide; Fig. 2B
In short: as §2

[13] = test system: RRV; experiment: RRV binding assay in human cholangiocytes; type: cell-based, rhesus rotavirus; human cholangiocytes (H69)
In short: as §1

[14] = test system: RRV; experiment: RRV replication in human cholangiocytes; type: cell-based, rhesus rotavirus; human cholangiocytes (H69)
In short: as §2

[15] = test system: GRV; experiment: GRV binding assay in H69 cells; type: cell-based, rotavirus, goat strain; human cholangiocytes (H69); conditions: Fig. 6C
In short: as §1

[16] = test system: GRV; experiment: GRV viral yield in H69 cells; type: cell-based, rotavirus, goat strain; human cholangiocytes (H69); conditions: Fig. 6D
In short: as §2

[17] = test system: TUCH; experiment: TUCH binding assay in H69 cells; type: cell-based, rotavirus, simian strain; human cholangiocytes (H69); conditions: Fig. 6C
In short: as §1

[18] = test system: TUCH; experiment: TUCH viral yield in H69 cells; type: cell-based, rotavirus, simian strain; human cholangiocytes (H69); conditions: Fig. 6D
In short: as §2

[19] = test system: Ro1845; experiment: Ro1845 binding assay in H69 cells; type: cell-based, rotavirus, human strain; human cholangiocytes (H69); conditions: Fig. 6C
In short: as §1

[20] = test system: Ro1845; experiment: Ro1845 viral yield in H69 cells; type: cell-based, rotavirus, human strain; human cholangiocytes (H69); conditions: Fig. 6D
In short: as §2

[21] = mouse cholangiocytes pretreated with 1 mM peptide, versus serum-free media, Fig. 3B, 4C, 8C
[22] = mouse cholangiocytes pretreated with peptide, concentration not given, Fig. 4A

For DGEA [reference compound], the “effect on RRV binding” value [1, 21] was “significantly inhibited”, the “RRV binding, percent of control (positive control)” value ([1]; mouse cholangiocytes, concentration not given, Fig. 1B) was 61.40% and the “effect on TUCH binding” value [2] was “significantly inhibited”. The “effect on TUCH replication / viral yield” value [3] was “significantly inhibited”, the “effect on Ro1845 binding” value [4] was “significantly inhibited” and the “effect on Ro1845 replication / viral yield” value [5] was “significantly inhibited”. The “peptide blocking of RRV binding in negative control siRNA cholangiocytes” value [6] was “remained sensitive to DGEA blocking”.

In the case of “FSGIKSTIDAAKSMATNVMKKFKK [reference compound]”, the “effect on RRV binding” value [1, 21] is given as “no effect”, the “inhibition of RRV replication” value [7] is given as 42.43% and the “viral replication in MA104 cells treated with peptide” value [8] is given as “reduced viral replication”.

For GHRP, the “ability to inhibit RRV binding” value [9] is given as “no ability to inhibit RRV binding”.

For ISRLY, the “effect on RRV binding” value [1, 21] was “maintained the ability to inhibit”.

For KTKIDRSTQISPNTLPD [reference compound], the “effect on RRV binding” value [1, 21] is listed as “no effect”, the “inhibition of RRV replication” value [7] is listed as 54.50% and the “viral replication in MA104 cells treated with peptide” value [8] is listed as “reduced viral replication”.

For MRTRVSGLY, the “effect on RRV binding” value [1, 21] was “no effect”, the “effect on TUCH binding” value [2] was “no effect” and the “effect on TUCH replication / viral yield” value [3] was “no effect”. The “effect on Ro1845 binding” value [4] was “no effect” and the “effect on Ro1845 replication / viral yield” value [5] was “no effect”.

For MRTRVSRLY, the “effect on RRV binding” value [1, 22] was “significantly inhibiting” and the “effect on RRV replication” value [7] was “significantly inhibiting”.

With PTAAGV the “effect on RRV-cholangiocyte binding” value ([1]; mouse cholangiocytes, Fig. 1B) was “did not interfere”.

For SSASAW, the “effect on RRV-cholangiocyte binding” value ([1]; mouse cholangiocytes, Fig. 1B) was “did not interfere” and the “histology of extrahepatic bile ducts (hematoxylin and eosin)” value [10] was “complete obstruction of their bile ducts”.

In the case of TRTRVSRLY, the “effect on RRV binding” value [1, 21] is reported as “significantly reduced”, the “inhibition of RRV binding compared with control” value ([1]; mouse cholangiocytes pretreated with 1 mM peptide, Fig. 2A) is reported as 45.13% and the “effect on RRV binding” value [1, 22] is reported as “significantly inhibiting”. The “inhibition of RRV replication” value [7] was 44.53%, the “effect on RRV replication” value [7] was “significantly inhibiting” and the “inhibition of GRV binding compared with control” value [11] was 41.27%. For the same substance, the “reduction of GRV viral yield, of control” value [12] was 35.51%, the “effect on TUCH binding” value [2] was “no effect” and the “effect on TUCH replication / viral yield” value [3] was “no reduction in viral yield; also recorded: no effect”. The “effect on Ro1845 binding” value [4] was “no effect”, the “effect on Ro1845 replication / viral yield” value [5] was “no reduction in viral yield; also recorded: no effect” and the “RRV binding to human cholangiocytes, of control” value ([13]; H69 cells, 1 mM peptide, Fig. 6A) was 65.9%. For the same substance, the “effect on RRV binding to H69 cells” value ([13]; strain comparison, Fig. 6C) was “able to block”, the “RRV replication within human cholangiocytes, of control” value ([14]; H69 cells, 1 mM peptide, Fig. 6B) was 57.9% and the “effect on RRV viral yield in H69 cells” value ([14]; strain comparison, Fig. 6D) was “reduced viral yields”. For the same substance, the “effect on GRV binding to H69 cells” value [15] was “able to block”, the “effect on GRV viral yield in H69 cells” value [16] was “reduced viral yields” and the “effect on TUCH binding to H69 cells” value [17] was “no effects”. The “effect on TUCH viral yield in H69 cells” value [18] was “no decrease in yield”, the “effect on Ro1845 binding to H69 cells” value [19] was “no effects” and the “effect on Ro1845 viral yield in H69 cells” value [20] was “no decrease in yield”. The “histology of extrahepatic bile ducts (hematoxylin and eosin)” value [10] was “mild inflammation with a patent lumen”.

In the case of VRTRISGLY, the “effect on RRV binding” value [1, 21] is reported as “no effect”, the “effect on TUCH binding” value [2] is reported as “no effect” and the “effect on TUCH replication / viral yield” value [3] is reported as “no effect”. For the same substance, the “effect on Ro1845 binding” value [4] was “no effect” and the “effect on Ro1845 replication / viral yield” value [5] was “no effect”.

For VSGLY, the “effect on RRV binding” value [1, 21] was “unable to exhibit such inhibition”.

With VSRAY the “effect on RRV binding” value [1, 21] was “unable to exhibit such inhibition”.

In the case of VSRLA, the “effect on RRV binding” value [1, 21] is reported as “maintained the ability to inhibit”.

In the case of VSRLY, the “effect on RRV binding” value [1, 21] is reported as “maintained the ability to inhibit”.

In the case of VVRLY, the “effect on RRV binding” value [1, 21] is reported as “unable to exhibit such inhibition”.
